MrgX1 antag = antagonists of human MrgX1 receptor; B-score at 10 µM; MRGX1-HEK293 calcium flux, Fluo-4, BAM8-22 antagonism; active compounds read low; 310,000 compounds, 1.3% hits;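 active means calcium-response B-score plate-corrected more than 3 library SD below zero, starting fluorescence within 5 deviations, no agonist response on first addition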;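 further: peak minus trough fluorescence over baseline after final BAM8-22 challenge near maximal dose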
Target sequence (Q96LB2 whole entry, looked up): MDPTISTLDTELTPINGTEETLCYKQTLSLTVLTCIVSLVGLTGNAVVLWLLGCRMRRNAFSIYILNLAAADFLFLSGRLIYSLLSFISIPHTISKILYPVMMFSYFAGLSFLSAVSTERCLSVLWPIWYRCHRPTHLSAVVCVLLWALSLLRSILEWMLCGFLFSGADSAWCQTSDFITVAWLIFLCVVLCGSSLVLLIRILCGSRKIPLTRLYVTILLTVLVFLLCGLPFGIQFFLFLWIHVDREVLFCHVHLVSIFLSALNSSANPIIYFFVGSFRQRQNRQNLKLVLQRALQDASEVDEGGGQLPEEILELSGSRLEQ
MrgX1 agonist = agonists of human MrgX1 receptor. 310,000 compounds, 0.44% hits. B-score at 10 µM. Q96LB2. MrgX1-HEK293 cells, Fluo-4 calcium fluorescence, agonist mode; active compounds read high;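 active means calcium response B-score plate-corrected fluorescence ratio at least 3 library SD, with starting fluorescence B-score inside 5 SD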
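System – MrgX1-expressing HEK293 cells · Incubation – cells plated overnight, dye loaded 0.5 h 37 °C, 0.5 h room temperature · Technique – kinetic Fluo-4 NW fluorescence of intracellular calcium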
RGS4 act = RGS4 potentiation or activation; HEK293 M3R/inducible RGS4, carbachol calcium flux Fluo4; active compounds read low; AID 463111; 310,000 compounds, 0.92% hits; B-score at 10 µM;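 active means B-score of the integrated calcium signal more than 4 SD below the library mean, with starting fluorescence not abnormally high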;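 further: negative B-score means reduced calcium response which marks RGS4 activation or potentiation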
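Detection: kinetic calcium fluorescence imaging with Fluo4-AM dye, 2 µM / Material: HEK293 cells with stable M3R and inducible RGS4 / Schedule: recording 10 s baseline at 1 Hz, 100 s post-agonist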
MrgX1 PAM = allosterically activates human MrgX1 receptor signaling. B-score at 10 µM. 310,000 compounds, 0.63% hits. Q96LB2. MrgX1-HEK293, Fluo-4 calcium flux, FDSS; active compounds read high;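 active means plate-corrected calcium response at least 3 library SD above typical, normal starting fluorescence, not activating the receptor alone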;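 further: compound read alongside a low EC10 to EC30 dose of BAM8-22 agonist; peak minus trough fluorescence over baseline measured at the second addition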
RGS4 block = human RGS4 inhibition | P49798 | HEK293 M3R/RGS4 inducible, Fluo-4 calcium flux; active compounds read high; triggered by carbachol at its EC20 | B-score at 10 µM | 310,000 compounds, 0.45% hits | AID 463165;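 active means B-score, a plate-corrected calcium signal, over three deviations above library mean, with baseline fluorescence within five deviations of library mean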;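 further: RGS4 expression induced by doxycycline in cells with stable M3 receptor; B-score is computed from the integrated fluorescence ratio over baseline after carbachol; higher B-score means a larger calcium signal and so more RGS4 inhibition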
Target sequence (P49798 whole entry, looked up): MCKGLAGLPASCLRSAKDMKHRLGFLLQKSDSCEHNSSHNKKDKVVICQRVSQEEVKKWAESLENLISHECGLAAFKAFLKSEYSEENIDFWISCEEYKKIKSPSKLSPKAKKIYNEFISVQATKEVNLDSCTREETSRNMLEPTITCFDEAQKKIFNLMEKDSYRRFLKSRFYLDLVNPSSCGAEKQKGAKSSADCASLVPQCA
MrgX1 ant reconf = reconfirmed antagonist of human MrgX1 receptor signaling; remaining BAM8-22 calcium response % of control (active compounds read low), % at 10 µM; shares compounds with MrgX1 antag; 2,300 compounds, 19% hits; MrgX1-HEK293, BAM8-22 calcium flux, Fluo-4; active compounds read low;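 active means remaining agonist calcium response no higher than 100% minus 3 SD of agonist-only control wells, with starting fluorescence near control levels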;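 further: agonist BAM8-22 given at a near maximal EC90 to ECmax level; peak minus minimum fluorescence divided by baseline after agonist addition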
HEK293 Ca flux = counter-screen for MrgX1 antagonists: effect in parental HEK293 cells. shares compounds with MrgX1 antag. Fluo-4 calcium fluorescence, FDSS. fluorescence ratio F(max-min)/F0 at 10 µM. 4,000 compounds, 2% hits;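 active means duplicate-averaged calcium fluorescence ratio at least three times the standard deviation of buffer wells, a nonspecific response in parental cells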
HEK293 Ca counter = counter-screen for MrgX1 allosteric activators: effect in parental HEK293 cells. 4,000 compounds, 0.4% hits. AID 624114. fluorescence ratio F(max-min)/F0 at 10 µM. shares compounds with MrgX1 antag. parental HEK293 calcium flux, Fluo-4 fluorescence ratio; active compounds read high;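 active means calcium fluorescence ratio, averaged over duplicates, at least 3 SD of the buffer-well ratio, meaning a nonspecific response in receptor-free cells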;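 further: untransfected parental HEK293 lacking MrgX1 used as counterscreen for MrgX1 allosteric activators; fluorescence change taken during the second addition on a kinetic imager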
HEK293 Ca cntr2 = activity in parental HEK293 cells lacking MrgX1 receptor | AID 624115 | Fluo-4 calcium fluorescence (FDSS); active compounds read high | shares compounds with MrgX1 antag | fluorescence ratio F(max-min)/F0 at 10 µM | 4,000 compounds, 8.7% hits;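 active means calcium fluorescence ratio at least three times the spread of buffer wells, meaning a non-specific response in parental cells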
* hit, by the source's call; i = inactive; x = not tested or not shown. Most compounds without a hit are left out; they make up all but 3.5% or so of the library.

SMILES | MrgX1 antag | MrgX1 agonist | RGS4 act | MrgX1 PAM | RGS4 block | MrgX1 ant reconf | HEK293 Ca flux | HEK293 Ca counter | HEK293 Ca cntr2
CCOc1ccc(NC(=O)Nc2nc(SCC)ns2)cc1 | -6.3* | i | i | i | i | 78%* | i | i | i
O=S1(=O)N=C(N(CCO)/N=C/c2ccc(Cl)cc2)c2ccccc21 | i | i | i | i | i | x | x | x | x
O=C(Nc1ccc(O)cc1)c1cc2ccccc2c(=O)s1 | i | i | i | i | i | x | x | x | x
O=C(CN(c1ccccn1)S(=O)(=O)c1ccc(F)cc1)Nc1ccccc1 | -6* | i | i | i | i | i | i | i | i
Cc1ccc(S(=O)(=O)c2nnn3c2nc(NCCCN2CCCC2=O)c2ccccc23)cc1C | i | i | i | i | i | x | x | x | x
CN(CCCOc1ccccc1Br)Cc1ccccc1 | -6* | i | i | i | i | i | i | i | i
COCCCNCCOCCOc1ccc(Cl)cc1C(C)(C)C | i | i | i | i | i | x | x | x | x
COc1ccc2[nH]cc(C=O)c2c1 | i | i | i | i | i | x | x | x | x
CCN1CCN(CCNC(=O)c2ccc(/C=C3\Sc4ccccc4N(Cc4ccccc4F)C3=O)cc2)CC1 | -13* | i | -7* | i | i | i | i | i | i
COC(=O)c1cccc(NC(=O)c2ccc3c(c2)C(=O)N(C(C)(C)C)C3=O)c1 | -4.7* | i | i | i | i | i | i | i | i
Cc1cccc(N2CCN(C(=O)c3ccc(CS(=O)Cc4ccc(Cl)cc4)o3)CC2)c1C (configuration not stated) | i | i | i | i | i | x | x | x | x
OC1CCN(CC(O)C(F)(F)F)CC1 (configuration not stated) | -5.7* | i | i | i | i | i | i | i | i
Cc1ccccc1NS(=O)(=O)c1ccc2[nH]c(=O)[nH]c2c1 | -5.6* | i | i | i | i | i | i | i | i
O=C(Nc1ccc(F)cc1)Nc1ccc2c(c1)OCO2 | -4.8* | i | i | i | i | i | i | i | i
O=C(NCCN1CCCCC1)Nc1ccc(F)cc1F | i | i | i | i | i | x | x | x | x
COc1cc(-c2nnc(-c3ccccc3)o2)cc(OC)c1OC | -4.9* | i | i | i | i | i | i | i | i
COc1cccc(NC(=O)N2CCCC2C(=O)Nc2cc(C)ccc2OC)c1 (configuration not stated) | i | i | i | i | i | x | x | x | x
O=C(CNC(=O)c1cccs1)OCC(=O)c1ccccc1 | i | i | i | i | i | x | x | x | x
CC12CCC(C(=O)N(CC(O)CN3CCCCCC3)C1=O)C2(C)C (configuration not stated) | i | i | i | i | i | x | x | x | x
CCCCN(CCCC)c1nc(OC)nc(-n2nnc(C(C)=O)c2C)n1 | i | i | i | i | i | x | x | x | x
CCOC(=O)N1CCN(C(=O)CCCn2c(=O)[nH]c3ccccc3c2=O)CC1 | -7.4* | i | i | i | i | i | i | i | i
COc1ccc(CC(=O)OCC(=O)NCc2ccco2)cc1OC | -5.3* | i | i | i | i | i | i | i | i
CCn1c(C)nc2cc(NC(=O)Nc3cccc(C(C)=O)c3)ccc21 | i | i | i | i | i | x | x | x | x
Cc1cccc([C@@H]2[C@@H]3C(=O)N(Cc4ccccc4)C(=O)[C@@H]3[C@]3(CC(C)C)C(=O)N(c4cccc(F)c4)C(=O)N23)c1 | i | i | i | i | i | x | x | x | x
CC1CCN(C(C(=O)Nc2ccc(C(C)C)cc2)c2ccc3c(c2)OCO3)CC1 (configuration not stated) | -5.4* | i | i | i | i | i | i | i | i
SMILES | MrgX1 antag | MrgX1 agonist | RGS4 act | MrgX1 PAM | RGS4 block | MrgX1 ant reconf | HEK293 Ca flux | HEK293 Ca counter | HEK293 Ca cntr2
O=C(Cn1c(NCCO)nc2ccccc21)NCC1CCCO1 (configuration not stated) | -4.7* | i | i | i | i | i | i | i | i
CC(=O)Nc1ccc(C(=O)CSc2cc(C)c3cccc(C)c3n2)cc1 | i | i | i | i | i | x | x | x | x
CC(C)(C)NC(=O)c1cccc(NC(=O)c2ccc3c(c2)C(=O)N(C(C)(C)C)C3=O)c1 | -11* | i | -7.1* | i | i | 79%* | i | i | i
CCOC(CNC(=O)C1CCN(S(=O)(=O)c2ccc3nc4c(c(C(=O)O)c3c2)CCCCC4)CC1)OCC | i | i | i | i | i | x | x | x | x
COc1ccc(CN2C3CCCC2CC(NC(=O)Nc2cccc(C)c2)C3)cc1 (configuration not stated) | -7.9* | i | i | i | i | 72%* | i | i | i
c1ccc(CN2CCN(c3cnc4ccccc4n3)CC2)cc1 | -8.8* | i | i | i | i | i | i | i | i
CC1CC(C)CN(C(=S)Nc2ccc(SC(F)F)cc2)C1 (configuration not stated) | -5* | i | i | i | i | i | i | i | i
Cc1ccc(S(=O)(=O)NC(C)(C)CSc2ncccn2)cc1 | -9.9* | i | i | i | i | i | i | i | i
Cn1c(=O)c(=O)n(C)c2cc(S(=O)(=O)Nc3ccc4c(c3)OCCO4)ccc21 | -5.9* | i | i | i | i | i | i | i | i
O=C(O)c1ccc2c(=O)n3c(nc2c1)/C(=C/c1cccc(O)c1)CC3 | i | i | i | i | i | x | x | x | x
O=C(NCCCN1CCOCC1)C(Sc1ccccc1)c1ccccc1 (configuration not stated) | i | i | i | i | i | x | x | x | x
Cc1cc(C)c(C#N)c(SCC(=O)Nc2ccc3c(c2)OCO3)n1 | -6.9* | i | i | i | i | i | i | i | i
O=C(Nc1ccc(Cl)cc1)N(Cc1cccnc1)Cc1ccco1 | -5.7* | i | i | i | i | i | i | i | i
